From ChEMBL document CHEMBL4321849, “Biphenyl Acid Derivatives as APJ Receptor Agonists” (J Med Chem, 2019)
In brackets after ≈: the same amount, converted by molar mass. Activity calls are given as the source filed them. No cut-off for these calls is given here.

Assays:
[1] = target: T1, Apelin receptor (Homo sapiens, UniProt P35414); test: Agonist activity at human APJ-R expressed in HEK293 cells assessed as inhibition of forskolin- stimulated cAMP accumulation incubated for 30 mins by HTRF assay; assay type: functional, cell-based
T1 sequence (P35414 whole entry): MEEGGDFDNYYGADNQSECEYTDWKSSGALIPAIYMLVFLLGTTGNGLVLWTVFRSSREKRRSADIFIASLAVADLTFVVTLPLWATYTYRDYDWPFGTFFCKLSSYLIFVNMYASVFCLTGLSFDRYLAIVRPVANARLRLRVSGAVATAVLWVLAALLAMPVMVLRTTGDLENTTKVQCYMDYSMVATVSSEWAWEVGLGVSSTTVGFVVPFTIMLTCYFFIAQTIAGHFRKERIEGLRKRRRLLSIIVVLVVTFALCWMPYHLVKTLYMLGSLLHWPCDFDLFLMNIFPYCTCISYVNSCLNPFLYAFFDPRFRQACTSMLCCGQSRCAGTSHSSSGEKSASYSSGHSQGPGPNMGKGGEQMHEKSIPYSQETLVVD

[2] = Solubility in pH 7.4 buffer using amorphous form; assay type: physicochemical
[3] = target: T2, Apelin receptor (Rattus norvegicus, UniProt Q9JHG3); test: Agonist activity at rat APJ-R expressed in HEK293 cells assessed as inhibition of forskolin- stimulated cAMP accumulation incubated for 30 mins by HTRF assay; assay type: functional, cell-based
T2 sequence (Q9JHG3 whole entry): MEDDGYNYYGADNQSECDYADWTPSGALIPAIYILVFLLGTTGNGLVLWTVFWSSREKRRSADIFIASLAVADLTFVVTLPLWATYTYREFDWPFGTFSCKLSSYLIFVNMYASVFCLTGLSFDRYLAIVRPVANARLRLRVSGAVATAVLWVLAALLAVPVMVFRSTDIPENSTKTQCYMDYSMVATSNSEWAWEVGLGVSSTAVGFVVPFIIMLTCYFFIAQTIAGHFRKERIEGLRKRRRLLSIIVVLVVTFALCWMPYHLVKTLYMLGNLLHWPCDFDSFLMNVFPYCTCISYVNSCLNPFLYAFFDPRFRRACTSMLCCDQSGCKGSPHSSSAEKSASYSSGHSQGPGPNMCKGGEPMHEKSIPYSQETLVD

[4] = Plasma concentration in Sprague-Dawley rat at 1000 ug/min/kg, iv infused into jugular vein for 15 mins; assay type: ADME, organism-based
Outline: (§1)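 Rats separate from the hemodynamic groups received the same 15 min jugular infusions (n = 3/dose). Plasma concentration (μM) was measured at the end of the 15 min infusion. Washout samples were also taken after stopping the 10 and 1000 μg/kg/min infusions.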

[5] = (§2) Toxicity in isoflurane-anesthetized Sprague-Dawley rat assessed as effect on heart rate at 100 ug/min/kg, iv infused into jugular vein for 15 mins with continuous monitoring of hemodynamics followed by monitoring for additional 15 mins after terminating infusion by pressure-volume loop analysis relative to control; assay type: organism-based; details: in vivo, 0.25 h
Outline: (§3)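 Male SD rats under isoflurane, instrumented with a Millar PV-loop catheter in the LV and a pressure catheter in the abdominal aorta. After a stable baseline, test agent or N,N-dimethylacetamide vehicle (100 μL/kg/min) infused into the jugular vein for 15 min. Hemodynamics were monitored continuously during infusion and for 15 min after it stopped. n = 7–8 per dose, vehicle n = 10.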

[6] = as §2, with “blood pressure by measuring transient blood pressure drop” for “heart rate”; assay type: organism-based; details: in vivo, 0.25 h; outline: as §3
[7] = Plasma concentration in Sprague-Dawley rat at 10 ug/min/kg, iv infused into jugular vein for 15 mins; assay type: ADME, organism-based; outline: as §1
[8] = as §2, with “10 to 1000” for “100”; assay type: organism-based; details: in vivo, 0.25 h; outline: as §3
[9] = test system: Rattus norvegicus; test: as §2, with “Acute hemodynamic effect” for “Toxicity”, “increase in cardiac output” for “effect on heart rate”; assay type: functional; outline: as §3
[10] = Plasma concentration in Sprague-Dawley rat at 100 ug/min/kg, iv infused into jugular vein for 15 mins; assay type: ADME, organism-based; outline: as §1
[11] = target: T3, Apelin receptor (Homo sapiens) (UniProt P35414); test: Displacement of [125I]-apelin-13 from human APJ-R expressed in HEK293 cell membranes incubated for 1 hr by radioligand binding assay
T3 sequence (whole entry): T1 sequence (P35414 whole entry)
Outline: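 Membranes from HEK293 cells expressing human APJ-R (1 μg) were incubated with increasing test concentrations and 0.1 nM [125I]-(Pyr1)apelin-13. Buffer was 25 mM HEPES, 10 mM MgCl2, 2 mM EGTA and 0.1% BSA, pH 7.2. Incubation ran 1 h at room temperature. Bound ligand was separated on 0.3% polyethyleneimine-soaked GF/B filters.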

[12] = test system: Rattus norvegicus; test: as §2, with “Acute hemodynamic effect” for “Toxicity”, “increase in cardiac output” for “effect on heart rate”, “10 to 1000” for “100”; assay type: functional, organism-based; outline: as §3
[13] = as §2, with “blood pressure by measuring transient blood pressure drop” for “heart rate”, “6” for “100”; assay type: organism-based; details: in vivo, 0.25 h; outline: as §3
[14] = test system: Rattus norvegicus; test: as §2, with “Acute hemodynamic effect” for “Toxicity”, “increase in cardiac output” for “effect on heart rate”, “6” for “100”; assay type: functional, organism-based; outline: as §3
[15] = as §2, with “6” for “100”; assay type: organism-based; details: in vivo, 0.25 h; outline: as §3

SMILES | EC50 [1] [nM] | other results
CCC[C@@H](NC(=O)c1ccc(-c2ccccc2-c2nc3ccccc3[nH]2)c(C(=O)O)c1)c1ccccc1 | 5.7 | –
CCC[C@@H](NC(=O)c1ccc(-c2cc(Cl)ccc2-c2nc3cc(OC)ccc3[nH]2)c(C(=O)O)c1)c1ccccc1 | 0.083 | –
CCC[C@@H](NC(=O)c1ccc(-c2cccc(Cl)c2-c2nc3ccccc3[nH]2)c(C(=O)O)c1)c1ccccc1 | 2100 | –
CCC[C@@H](NC(=O)c1ccc(-c2cc(Cl)ccc2-c2nc3ccccc3[nH]2)c(C(=O)O)c1)c1ccccc1 | 1.4 | –
CCC[C@@H](NC(=O)c1ccc(-c2cc(OC)ccc2-c2nc3ccccc3[nH]2)c(C(=O)O)c1)c1ccccc1 | 5.7 | –
CCC[C@@H](NC(=O)c1ccc(-c2c(Cl)cccc2-c2nc3ccccc3[nH]2)c(C(=O)O)c1)c1ccccc1 (stereo in doubt; 12f) | 0.2 | –
CCC[C@@H](NC(=O)c1ccc(-c2c(F)cccc2-c2nc3ccccc3[nH]2)c(C(=O)O)c1)c1ccccc1 | 0.51 | –
CCC[C@@H](NC(=O)c1ccc(-c2cc(Cl)ccc2C(=O)Nc2ccc(OC)c(F)c2)c(C(=O)O)c1)c1ccccc1 | 0.33 | –
CCC[C@@H](NC(=O)c1ccc(-c2c(Cl)cccc2-c2nc3cc(OC)ccc3[nH]2)c(C(=O)O)c1)c1ccccc1 | 0.062 | solubility [2]: 180 µg/mL (≈ 325 µM); EC50 [3]: 0.12 nM
CCC[C@@H](NC(=O)c1ccc(-c2cc(Cl)ccc2-c2nc3ccncc3[nH]2)c(C(=O)O)c1)c1ccccc1 | 19 | –
CCC[C@@H](NC(=O)c1ccc(-c2ccc(Cl)cc2-c2nc3ccccc3[nH]2)c(C(=O)O)c1)c1ccccc1 | 9 | –
CCC[C@@H](NC(=O)c1ccc(-c2cc(Cl)ccc2-c2ncc(-c3ccccc3)[nH]2)c(C(=O)O)c1)c1ccccc1 | 7.4 | –
CCC[C@@H](NC(=O)c1ccc(-c2c(Cl)cccc2-c2nc3ccccc3[nH]2)c(C(=O)O)c1)c1ccccc1 (stereo in doubt; 15a) [listing 1 of 2 here] | 0.093 | concentration at 0.25 h [4]: 82 µM; Activity [5]: Non-Toxic; Activity [6]: < 5%; solubility [2]: 660 µg/mL (≈ 1260 µM); concentration at 0.25 h [7]: 0.44 µM; Activity [8]: Non-Toxic; Activity [9]: 10%; concentration at 0.25 h [10]: 4.4 µM; EC50 [3]: 0.12 nM
COc1ccc(NC(=O)c2ccc(Cl)cc2-c2ccc(C(=O)Nc3ccc4c(c3)CCC4)cc2C(=O)O)cc1F | 29 | –
COC[C@@H](NC(=O)c1ccc(-c2cc(Cl)ccc2C(=O)Nc2ccc(OC)c(F)c2)c(C(=O)O)c1)c1ccccc1 | 0.19 | –
CCC[C@@H](NC(=O)c1ccc(-c2c(C)cccc2-c2nc3ccccc3[nH]2)c(C(=O)O)c1)c1ccccc1 | 0.18 | –
CCC[C@@H](NC(=O)c1ccc(-c2c(Cl)cccc2-c2nc3ccccc3[nH]2)c(C(=O)O)c1)c1ccccc1 (stereo in doubt; 15a) [listing 2 of 2 here] | – | inhibition [11]: Active; Activity [12]: Dose-dependent effect
CSCC[C@H](NC(=O)[C@@H]1CCCN1C(=O)CNC(=O)[C@H](CCCCN)NC(=O)[C@H](Cc1cnc[nH]1)NC(=O)[C@H](CO)NC(=O)[C@H](CC(C)C)NC(=O)[C@H](CCCNC(=N)N)NC(=O)[C@@H]1CCCN1C(=O)[C@H](CCCNC(=N)N)NC(=O)[C@@H]1CCC(=O)N1)C(=O)N1CCC[C@H]1C(=O)N[C@@H](Cc1ccccc1)C(=O)O | – | Activity [13]: Non-Toxic; Activity [14]: Active; Activity [15]: Non-Toxic
CCC[C@@H](NC(=O)c1ccc(-c2cc(C)ccc2-c2nc3ccccc3[nH]2)c(C(=O)O)c1)c1ccccc1 | 1.5 | –
CCC[C@@H](NC(=O)c1ccc(-c2c(Cl)cccc2-c2nc3ccccc3[nH]2)c(C(=O)O)c1)c1ccccc1 (stereo in doubt; 15b) | 22 | EC50 [3]: 43 nM
CCC[C@@H](NC(=O)c1ccc(-c2cc(Cl)ccc2-c2nc3cc(Cl)ccc3[nH]2)c(C(=O)O)c1)c1ccccc1 | 0.31 | –
CCC[C@@H](NC(=O)c1ccc(-c2cc(Cl)ccc2-c2nc3cc(C)ccc3[nH]2)c(C(=O)O)c1)c1ccccc1 | 0.6 | –
CCC[C@@H](NC(=O)c1ccc(-c2cc(Cl)ccc2-c2nc3cccc(C)c3[nH]2)c(C(=O)O)c1)c1ccccc1 | 51 | –
COC[C@H](NC(=O)c1ccc(-c2cc(Cl)ccc2C(=O)Nc2ccc(OC)c(F)c2)c(C(=O)O)c1)c1ccccc1 | 2.7 | –
CCC[C@@H](NC(=O)c1ccc(-c2cc(Cl)ccc2-c2nc3ccccc3o2)c(C(=O)O)c1)c1ccccc1 | 4900 | –
COc1ccc(NC(=O)c2ccc(Cl)cc2-c2ccc(C(=O)N[C@H](CO)c3ccccc3)cc2C(=O)O)cc1F | 59 | –
